Activity calls are given as the source filed them. The rule behind the calls is not given here.
Key:
[1] = target: Focal adhesion kinase 1 (Homo sapiens, UniProt Q05397); assay: Inhibition of FAK (unknown origin) using ULight-poly GT as substrate after 1.6 hrs by TR-FRET assay
[2] = (§1) Inhibition of colony formation in human U87MG cells after 2 weeks by crystal violet staining-based assay; format: functional, cell-based, U-87MG ATCC; conditions: U-87 MG, 336 h
Procedure, shortened: (§2)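 Seeding: 250 cells per well for HCT-116, 300 for U87MG, MDA-MB-231 and PC-3; incubated overnight, then exposed to a range of concentrations for 2 weeks. Fixed in 4% paraformaldehyde 30 min at room temperature, stained with 0.1% crystal violet. Colonies over 50 cells counted; colony formation rate calculated; IC50 by nonlinear regression.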

[3] = tested on: MDA-MB-231; assay: Antiproliferative activity against human MDA-MB-231 cells after 48 hrs by WST-1 assay; format: functional, cell-based; conditions: MDA-MB-231, 48 h
Procedure, shortened: (§3)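 Exponentially growing cells in DMEM/10% FBS seeded at 5 × 10^3 per well, left overnight, then exposed 48 h to compounds diluted from DMSO; WST-1 added for 2 h, absorbance at 450 nm (reference 620 nm); viability as ratio to DMSO controls; three independent experiments, triplicate points; IC50 by nonlinear regression (log inhibitor vs normalized response, variable slope).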

[4] = tested on: U-87 MG; assay: Reduction of cell adherence in human U87MG cells after 30 mins by toluidine blue staining-based […]; format: functional; conditions: U-87MG ATCC
Procedure, shortened: (§4)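 U87-MG cells grown in 10% serum, trypsinised, diluted to 100 000 cells/mL in 10% serum medium, then treated 30 min with compound or DMSO. 20 000 cells per well allowed to attach 1 h. Fixed in 4% paraformaldehyde 30 min, stained with 0.1% toluidine blue in 4% PFA 30 min, washed, OD read at 620 nm for attached cells.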

[5] = Antiproliferative activity against human HCT116 cells after 48 hrs by WST-1 assay; format: functional, cell-based; conditions: HCT-116, 48 h; procedure, shortened: as §3
[6] = tested on: U-87MG ATCC; assay: Antimigratory activity in human U87MG cells at 4 uM […] by transwell membrane assay; format: functional, cell-based
[7] = tested on: U-87MG ATCC; assay: Antimigratory activity in human U87MG cells after 30 mins by boyden chamber assay; format: functional, cell-based
[8] = (§5) Inhibition of colony formation in human PC3 cells after 2 weeks by crystal violet staining-based assay; format: functional, cell-based; conditions: PC-3, 336 h; procedure, shortened: as §2
[9] = tested on: MDA-MB-231; assay: Inhibition of colony formation in human MDA-MB-231 cells after 2 weeks by crystal violet staining-based assay; format: functional, cell-based; conditions: for IC50: MDA-MB-231, 336 h; procedure, shortened: as §2
[10] = (§6) Inhibition of colony formation in human HCT116 cells after 2 weeks by crystal violet staining-based assay; format: functional, cell-based; conditions: HCT-116, 336 h; procedure, shortened: as §2
[11] = Antiproliferative activity against human U87MG cells after 48 hrs by WST-1 assay; format: functional, cell-based, U-87MG ATCC; conditions: U-87 MG; procedure, shortened: as §3
[12] = Antiproliferative activity against human PC3 cells after 48 hrs by WST-1 assay; format: functional, cell-based; conditions: PC-3, 48 h; procedure, shortened: as §3
[13] = Antiinvasive activity in human U87MG cells after 24 hrs by matrigel assay; format: functional, U-87MG ATCC
Procedure, shortened: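 U-87MG pre-exposed 24 h to compound or DMSO in 3% FBS, then 4 × 10^4 cells seeded in upper chamber of impedance-based CIM-16 plate (8 μm pore membrane) coated with Matrigel/collagen; lower chamber 10% FBS; cell index monitored at 37 °C, 5% CO2 for 12 h; slope (1/h) over set interval, DMSO slope set to 100; duplicate wells, repeated twice.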

[14] = tested on: HCT-116; assay: Induction of apoptosis in human HCT116 cells at < 0.4 uM after 24 hrs by Annexin V-PE/7-AAD staining-based FACS analysis; format: functional, cell-based
[15] = tested on: U-87 MG; assay: Induction of apoptosis in human U87MG cells assessed as viable cells at 0.3 uM after 24 hrs by Annexin V-PE/7-AAD staining-based FACS analysis (reference value: 96.7%); format: functional, U-87MG ATCC; conditions: read-out: Activity
[16] = tested on: HCT-116; assay: Induction of apoptosis in human HCT116 cells assessed as late apoptotic cells at 0.4 uM after 24 hrs by Annexin V-PE/7-AAD staining-based FACS analysis (reference value: 1.22%); format: functional
[17] = Antimigratory activity in human U87MG cells at 0.4 uM […] by transwell membrane assay; format: functional, U-87MG ATCC
[18] = tested on: HCT-116; assay: Induction of apoptosis in human HCT116 cells assessed as viable cells at 0.4 uM after 24 hrs by Annexin V-PE/7-AAD staining-based FACS analysis (reference value: 93.2%); format: functional; conditions: HCT-116, 24 h, read-out: Activity
[19] = tested on: HCT-116; assay: Induction of apoptosis in human HCT116 cells assessed as necrotic cells at 0.4 uM after 24 hrs by Annexin V-PE/7-AAD staining-based FACS analysis (reference value: 0.885%); format: functional
[20] = tested on: U-87MG ATCC; assay: as §1; format: functional, cell-based; procedure, shortened: as §2
[21] = tested on: U-87MG ATCC; assay: Antiinvasive activity in human U87MG cells after 30 mins by boyden chamber assay; format: functional, cell-based
[22] = Cell cycle arrest in human HCT116 cells assessed as accumulation at G0/G1 phase at 0.4 uM after 24 hrs by propidium iodide staining-based flow cytometry (reference value: 63.8%); format: functional; conditions: HCT-116
Procedure, shortened: (§7)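 Cells plated at 10^5 per well, left overnight, then exposed 24 h to compound or vehicle; stained 15 min at 37 °C with propidium iodide/Triton buffer; DNA content by flow cytometry, phase distribution fitted by Dean–Jett–Fox; HCT-116 at 0.3–0.5 μM, U87-MG at 0.3–3 μM; significance by unpaired Student's t test; one representative experiment.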

[23] = tested on: U-87 MG; assay: Induction of apoptosis in human U87MG cells assessed as necrotic cells at 0.3 uM after 24 hrs by Annexin V-PE/7-AAD staining-based FACS analysis (reference value: 1.06%); format: functional, U-87MG ATCC
[24] = tested on: HCT-116; assay: Induction of apoptosis in human HCT116 cells assessed as early apoptotic cells at 0.4 uM after 24 hrs by Annexin V-PE/7-AAD staining-based FACS analysis (reference value: 4.68%); format: functional
[25] = Cell cycle arrest in human HCT116 cells at < 0.4 uM after 24 hrs by propidium iodide staining-based flow cytometry; format: functional; conditions: HCT-116; procedure, shortened: as §7
[26] = Cell cycle arrest in human HCT116 cells assessed as accumulation at G2/M phase at 0.4 uM after 24 hrs by propidium iodide staining-based flow cytometry (reference value: 14.6%); format: functional; conditions: HCT-116; procedure, shortened: as §7
[27] = tested on: U-87 MG; assay: Induction of apoptosis in human U87MG cells assessed as late apoptotic cells at 0.3 uM after 24 hrs by Annexin V-PE/7-AAD staining-based FACS analysis (reference value: 1.59%); format: functional, U-87MG ATCC
[28] = tested on: PC-3; assay: as §5; format: functional, cell-based; procedure, shortened: as §2
[29] = Cell cycle arrest in human U87MG cells at < 0.3 uM after 24 hrs by propidium iodide staining-based flow cytometry; format: functional; conditions: U-87MG ATCC; procedure, shortened: as §7
[30] = tested on: U-87 MG; assay: Induction of apoptosis in human U87MG cells assessed as early apoptotic cells at 0.3 uM after 24 hrs by Annexin V-PE/7-AAD staining-based FACS analysis (reference value: 0.691%); format: functional, U-87MG ATCC
[31] = tested on: HCT-116; assay: as §6; format: functional, cell-based; procedure, shortened: as §2
[32] = Cell cycle arrest in human HCT116 cells assessed as accumulation at S phase at 0.4 uM after 24 hrs by propidium iodide staining-based flow cytometry (reference value: 17.7%); format: functional; conditions: HCT-116; procedure, shortened: as §7
[33] = tested on: U-87 MG; assay: Reduction of cell adherence in human U87MG cells at 0.5 uM after 30 mins by toluidine blue staining-based […]; format: functional, U-87MG ATCC; design: scale not given: the % may be the effect or the level left; procedure, shortened: as §4
[34] = tested on: U-87MG ATCC; assay: Antimigratory activity in human U87MG cells at 2 uM […] by transwell membrane assay; format: functional, cell-based

Sequence of Focal adhesion kinase 1 (Q05397 whole entry): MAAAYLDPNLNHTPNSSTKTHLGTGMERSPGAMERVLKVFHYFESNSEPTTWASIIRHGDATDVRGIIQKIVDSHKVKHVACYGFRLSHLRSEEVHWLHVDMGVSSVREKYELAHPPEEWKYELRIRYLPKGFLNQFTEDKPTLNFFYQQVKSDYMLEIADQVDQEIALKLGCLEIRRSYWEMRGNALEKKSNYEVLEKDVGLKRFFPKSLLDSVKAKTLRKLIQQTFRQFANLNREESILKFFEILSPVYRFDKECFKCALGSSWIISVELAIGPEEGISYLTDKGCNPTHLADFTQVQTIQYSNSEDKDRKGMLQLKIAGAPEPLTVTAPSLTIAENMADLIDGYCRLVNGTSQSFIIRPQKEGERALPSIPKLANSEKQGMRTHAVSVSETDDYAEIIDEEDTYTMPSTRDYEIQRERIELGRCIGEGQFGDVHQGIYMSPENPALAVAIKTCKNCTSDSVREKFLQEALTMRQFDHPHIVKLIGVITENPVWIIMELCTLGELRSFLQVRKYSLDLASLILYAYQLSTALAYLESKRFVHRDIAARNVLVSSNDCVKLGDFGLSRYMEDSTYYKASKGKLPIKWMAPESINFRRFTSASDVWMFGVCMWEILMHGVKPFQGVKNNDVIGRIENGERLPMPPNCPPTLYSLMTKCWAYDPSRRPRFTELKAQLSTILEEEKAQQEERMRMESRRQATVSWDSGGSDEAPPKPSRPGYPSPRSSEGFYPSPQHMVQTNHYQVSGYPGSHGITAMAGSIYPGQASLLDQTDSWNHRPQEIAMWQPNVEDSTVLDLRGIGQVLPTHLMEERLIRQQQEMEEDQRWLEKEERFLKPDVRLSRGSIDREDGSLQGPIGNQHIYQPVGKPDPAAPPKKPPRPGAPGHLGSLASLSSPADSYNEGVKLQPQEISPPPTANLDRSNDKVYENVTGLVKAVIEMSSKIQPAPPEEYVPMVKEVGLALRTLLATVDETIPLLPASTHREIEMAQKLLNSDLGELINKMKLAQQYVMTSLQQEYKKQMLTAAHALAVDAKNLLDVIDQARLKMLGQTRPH

COC(=O)c1ccccc1Nc1nc(Nc2ccc(CN)cc2)nc2nccn12
IC50 [1]: 240 nM

COC(=O)c1ccccc1Nc1nc(Nc2cc(OC)c(OC)c(OC)c2)nc2nccn12
IC50 [1]: 280 nM

COc1cc(NC2=Nc3nccn3C(Cc3ccccc3NC(C)=O)N2)cc(OC)c1OC (stereo not drawn)
IC50 [1]: 8910 nM

COC(=O)c1ccccc1Nc1nc(Nc2cc(OC)c(OC)c(OC)c2)n2ccnc2n1
IC50 [1]: 570 nM

CNC(=O)c1ccccc1Nc1nc(Nc2ccc(CN)cc2)n2ccnc2n1
IC50 [1]: 220 nM

COC(=O)c1ccccc1Nc1nc(Nc2ccc(N3CCOCC3)cc2OC)nc2nccn12
IC50 [1]: 370 nM

COC(=O)c1ccccc1Nc1nc(Nc2ccc(N3CCOCC3)cc2OC)n2ccnc2n1
IC50 [1]: 570 nM

CNC(=O)c1ccccc1Nc1nc(Nc2cc(OC)c(OC)c(OC)c2)n2ccnc2n1
IC50 [1]: 310 nM

CNC(=O)c1ccccc1Nc1nc(Nc2ccc(C#N)cc2)nc2nccn12
IC50 [1]: 710 nM

COC(=O)c1cccc(Nc2nc(Nc3cc(OC)c(OC)c(OC)c3)n3ccnc3n2)c1
IC50 [1]: 1200 nM

CNC(=O)c1ccccc1Nc1nc(Nc2ccc(C#N)cc2)n2ccnc2n1
IC50 [1]: 1120 nM

COC(=O)c1ccccc1Cc1nc(Nc2cc(OC)c(OC)c(OC)c2)nc2nccn12
IC50 [1]: 370 nM

CS(=O)(=O)Nc1ccccc1Nc1nc(Nc2ccc(C#N)cc2)n2ccnc2n1
IC50 [1]: 1730 nM

C=COC(=O)NCc1ccc(Nc2nc(Nc3ccccc3C(=O)OC)n3ccnc3n2)cc1
IC50 [1]: 500 nM

C=COC(=O)NCc1ccc(Nc2nc(Nc3ccccc3C(=O)OC)nc3nccn23)cc1
IC50 [1]: 1050 nM

COC(=O)c1cccc(Nc2nc(Nc3cc(OC)c(OC)c(OC)c3)nc3nccn23)c1
IC50 [1]: 870 nM

CNC(=O)c1ccccc1Nc1nc(Nc2cc(OC)c(OC)c(OC)c2)nc2nccn12
IC50 [2]: 220 nM
IC50 [1]: 230 nM
IC50 [3]: > 10000 nM
Activity [4]: Dose-dependent effect
IC50 [5]: 950 nM
Activity [6]: Active
Activity [7]: Dose-dependent effect
IC50 [8]: 990 nM
IC50 [9]: 3900 nM
IC50 [10]: 760 nM
IC50 [11]: 4200 nM
IC50 [12]: 350 nM

CNC(=O)c1ccccc1Nc1nc(Nc2ccc(N3CCOCC3)cc2OC)n2ccnc2n1
IC50 [1]: 510 nM

CS(=O)(=O)Nc1ccccc1Nc1nc(Nc2ccc(C#N)cc2)nc2nccn12
IC50 [1]: 920 nM

CNC(=O)c1ccccc1Nc1nc(Nc2ccc(CN)cc2)nc2nccn12
Activity [13]: 50%
Activity [14]: inactive
viability at 0.3 µM [15]: 96.6%
Activity [16]: 4.06%
Activity [17]: 66.4%
viability at 0.4 µM [18]: 88.7%
Activity [19]: 3.03%
inhibition [20]: Dose-dependent effect
IC50 [2]: 220 nM
Activity [21]: Dose-dependent effect
Activity [22]: 24.4%
Activity [23]: 1.26%
Activity [24]: 4.24%
Activity [25]: Active
IC50 [1]: 120 nM
Activity [26]: 61%
IC50 [3]: 1080 nM
Activity [4]: Dose-dependent effect
Activity [27]: 0.755%
IC50 [5]: 310 nM
Activity [7]: Dose-dependent effect
IC50 [8]: 1400 nM
inhibition [28]: Dose-dependent effect
Activity [29]: Active
inhibition [9]: Dose-dependent effect
IC50 [9]: 520 nM
Activity [30]: 1.37%
inhibition [31]: Dose-dependent effect
IC50 [10]: 120 nM
Activity [32]: 12.8%
Activity [33]: 50%
IC50 [11]: 370 nM
IC50 [12]: 1270 nM

CNC(=O)c1ccccc1Cc1nc(Nc2cc(OC)c(OC)c(OC)c2)nc2nccn12
IC50 [1]: 180 nM

C=COC(=O)NCc1ccc(Nc2nc(Nc3ccccc3C(=O)NC)nc3nccn23)cc1
IC50 [1]: 880 nM

COc1cc(Nc2nc(Cc3ccccc3NS(C)(=O)=O)nc3nccn23)cc(OC)c1OC
IC50 [1]: 840 nM

CNC(=O)c1ccccc1Nc1nc(Nc2ccc(N3CCOCC3)cc2OC)nc2nccn12
inhibition [20]: Dose-dependent effect
IC50 [2]: 1400 nM
IC50 [1]: 330 nM
IC50 [3]: > 10000 nM
Activity [4]: Dose-dependent effect
Activity [34]: Active
IC50 [5]: 340 nM
Activity [7]: Dose-dependent effect
IC50 [8]: 630 nM
inhibition [28]: Dose-dependent effect
inhibition [9]: Dose-dependent effect
IC50 [9]: > 10000 nM
inhibition [31]: Dose-dependent effect
IC50 [10]: 20 nM
IC50 [11]: 2310 nM
IC50 [12]: 270 nM

COC(=O)c1ccccc1Nc1nc(Nc2ccc(CN)cc2)n2ccnc2n1
IC50 [1]: 280 nM

Reference: ChEMBL document CHEMBL3392964, “Design, synthesis, and evaluation of novel imidazo[1,2-a][1,3,5]triazines and their derivatives as focal adhesion kinase inhibitors with antitumor activity” (J Med Chem, 2015)
